This passage reports Ki, EC50 and Activity results from ChEMBL document CHEMBL5705901, “Exploiting selective BCL-2 family inhibitors to dissect cell survival dependencies and define improved strategies for cancer therapy” (Sci Transl Med, 2015).

The target of data set [1] is Apoptosis regulator Bcl-2 (Homo sapiens, UniProt P10415). Description: Binding affinity to Bcl-2 (unknown origin) assessed as dissociation constant incubated for 1 hrs by TR-FRET assay. For orientation: TR-FRET usually uses a lanthanide donor and a delayed reading to cut background.
Data set [2] addresses Bcl-2-like protein 1 (Homo sapiens, UniProt Q07817). Description: Binding affinity to Bcl-xl (unknown origin) assessed as dissociation constant incubated for 1 hrs by TR-FRET assay.
Data set [3] deals with Induced myeloid leukemia cell differentiation protein Mcl-1 (Homo sapiens, UniProt Q07820). Briefly: Binding affinity to MCL-1 (unknown origin) assessed as dissociation constant incubated for 1 hrs by TR-FRET assay.
Data set [4] has as its target T1, Bcl-2-like protein 2 (Homo sapiens, UniProt Q92843).
T1 sequence (Q92843 whole entry): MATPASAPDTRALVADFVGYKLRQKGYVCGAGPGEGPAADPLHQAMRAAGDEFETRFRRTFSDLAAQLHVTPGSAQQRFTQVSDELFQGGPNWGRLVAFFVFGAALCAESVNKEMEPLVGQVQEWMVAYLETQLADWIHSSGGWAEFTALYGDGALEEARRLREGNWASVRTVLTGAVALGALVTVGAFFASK
Briefly: Binding affinity to BCL-W (unknown origin) assessed as dissociation constant incubated for 1 hrs by TR-FRET assay.

The subject of data set [5] is MOLT-4. Briefly: Antiproliferative activity against Bcl-xl dependent human MOLT-4 cells assessed as reduction in cell viability by measuring effect concentration by CellTiter-Glo reagent based assay. In kind it is functional.
Data set [6] can be described thus: Toxicity in Sprague-Dawley rat assessed as inhibition of granulopoiesis by measuring reduction in neutrophil count at 30 mg/kg, po administered daily for 5 days measured on day 6 by microscopic analysis relative to control. The format is organism-based. Set-up: scale not given: the % may be the effect or the level left. The note with it: in vivo, 144 h, time 6 day. In outline:
(§1)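 Male Sprague-Dawley rats, n = 10 per group: docetaxel 5 mg/kg i.v. once, or oral inhibitor daily for 5 days (30, 50 or 7 mg/kg depending on agent), alone or combined with docetaxel, against vehicles. Total neutrophil and platelet counts in blood collected on day 6; Tukey-Kramer test versus vehicle.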

Data set [7] can be described thus: Toxicity in Sprague-Dawley rat assessed as inhibition of granulopoiesis by measuring reduction in neutrophil count at 30 mg/kg, po administered daily for 5 days measured on day 6 in the presence of docetaxel by microscopic analysis relative to control. In kind it is organism-based. The note with it: in vivo, 144 h, time 6 day. In outline: as §1
The nature of data set [8]: Toxicity in Sprague-Dawley rat assessed as inhibition of […] by measuring reduction in circulating platelets at 30 mg/kg, po administered daily for 5 days and measured on day 6 by microscopic analysis. In kind it is organism-based. The note with it: in vivo, 144 h, time 6 day. Put shortly:
as §1

Data set [9] is described as follows: Toxicity in Sprague-Dawley rat assessed as inhibition of granulopoiesis by measuring reduction in neutrophil count at 50 mg/kg, po administered daily for 5 days measured on day 6 by microscopic analysis relative to control. The format is organism-based. Set-up: scale not given: the % may be the effect or the level left. The conditions noted are these: in vivo, 144 h, time 6 day. Put shortly: as §1

The nature of data set [10]: Toxicity in Sprague-Dawley rat assessed as inhibition of granulopoiesis by measuring reduction in neutrophil count at 50 mg/kg, po administered daily for 5 days measured on day 6 in presence of docetaxel by microscopic analysis relative to control. In kind it is organism-based. The note with it: in vivo, 144 h, time 6 day. In outline: as §1
Data set [11] can be described thus: Toxicity in Sprague-Dawley rat assessed as inhibition of […] by measuring reduction in circulating platelets at 50 mg/kg, po administered daily for 5 days and measured on day 6 by microscopic analysis. The format is organism-based. The note with it: in vivo, 144 h, time 6 day. Put shortly: as §1

Structures are written as SMILES.

Chain of Induced myeloid leukemia cell differentiation protein Mcl-1 (Q07820 whole entry): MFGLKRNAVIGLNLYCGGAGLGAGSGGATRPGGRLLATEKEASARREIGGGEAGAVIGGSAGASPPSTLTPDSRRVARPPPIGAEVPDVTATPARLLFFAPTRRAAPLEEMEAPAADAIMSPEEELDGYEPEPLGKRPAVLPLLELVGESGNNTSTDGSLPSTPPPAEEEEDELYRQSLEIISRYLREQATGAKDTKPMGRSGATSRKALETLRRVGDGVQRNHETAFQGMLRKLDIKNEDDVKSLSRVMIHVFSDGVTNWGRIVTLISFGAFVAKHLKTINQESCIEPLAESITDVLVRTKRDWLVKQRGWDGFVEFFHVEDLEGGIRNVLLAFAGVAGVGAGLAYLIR
Chain of Bcl-2-like protein 1 (Q07817 whole entry): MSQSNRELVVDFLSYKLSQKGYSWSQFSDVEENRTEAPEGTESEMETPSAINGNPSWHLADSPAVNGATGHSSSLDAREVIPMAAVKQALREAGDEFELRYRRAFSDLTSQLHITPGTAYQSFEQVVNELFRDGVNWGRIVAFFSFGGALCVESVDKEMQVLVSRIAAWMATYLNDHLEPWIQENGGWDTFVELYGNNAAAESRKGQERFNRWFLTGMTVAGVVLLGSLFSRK
Chain of Apoptosis regulator Bcl-2 (P10415 whole entry): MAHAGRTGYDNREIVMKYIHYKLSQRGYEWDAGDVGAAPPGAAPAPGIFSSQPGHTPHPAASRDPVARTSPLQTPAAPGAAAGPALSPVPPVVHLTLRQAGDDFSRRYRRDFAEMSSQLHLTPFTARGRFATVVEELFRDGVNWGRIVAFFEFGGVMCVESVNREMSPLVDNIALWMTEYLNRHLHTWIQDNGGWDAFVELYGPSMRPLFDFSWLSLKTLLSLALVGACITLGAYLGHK

The term Ki denotes a measure of affinity in units of concentration, obtained from inhibition or displacement. The term EC50 denotes the midpoint of the concentration-response curve. As to `CC1(C)CCC(CN2CCN(c3ccc(C(=O)NS(=O)(=O)c4ccc(N[C@H](CCN5CCOCC5)CSc5ccccc5)c(S(=O)(=O)C(F)(F)Cl)c4)cc3)CC2)=C(c2ccc(Cl)cc2)C1`, the Ki was 0.048 nM in data set [1], 0.463 nM in [2], greater than 3900 nM in data set [3] and 2 nM in data set [4]. Besides, the EC50 in data set [5] worked out at 134 nM. Also, the values for the Activity in data set [6], in data set [7] and in data set [8] were 41%, “Toxic” and “Toxic”, respectively.

Take `CO[C@H]1CC[C@H](CNc2ccc(S(=O)(=O)NC(=O)c3ccc(N4CCN(CC5=C(c6ccc(Cl)cc6)CC(C)(C)CC5)CC4)cc3Oc3cnc4[nH]ccc4c3)cc2[N+](=O)[O-])CC1` [A-1211212]: the Ki is less than 0.01 nM in [1], 14 nM in [2], greater than 444 nM in data set [3] and 852 nM in [4]. Also, the EC50 in data set [5] was greater than 5000 nM. Besides, the values for the Activity in data set [9], in [10] and in data set [11] were 41%, “Toxic” and “Non-Toxic”, respectively.
